Measured values: ChEMBL document CHEMBL1142436, “Design and synthesis of 4-substituted indolo[3,2-e][1,2,3]triazolo[1,5-a]pyrimidine derivatives with antitumor activity” (2008)

What was measured:
Assay type in all cases: functional
NCI-H460 = test: Antitumor activity against human NCI-H460 cells at 0.1 mM after 48 hrs
Outline: (§1)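 Prescreen run under the NCI Developmental Therapeutic Program. Agents were tested at a single concentration of 10^-4 M against a three-line panel (MCF7, NCI-H460, SF-268).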

MCF7 = test: Antitumor activity against human MCF7 cells at 0.1 mM after 48 hrs; outline: as §1
SF-268 = test: Antitumor activity against human SF268 cells at 0.1 mM after 48 hrs; outline: as §1

SMILES | Activity (NCI-H460) | Activity (MCF7) | Activity (SF-268)
CCOC(=O)CCCn1c(=O)c2c3ccccc3n(C)c2n2nnc(-c3ccccc3)c12 | 95% | 114% | 110%
Cn1c2ccccc2c2c(=O)n(CCCC(=O)O)c3c(-c4ccccc4)nnn3c21 | 95% | 80% | 87%
